test: Toxicity liver stage against HepG2, at 10uM; assay type: cell-based; design: test concentration 10 uM, cell line HepG2-A16-CD81EGFP; conditions: human, HepG2-A16-CD81EGFP cells; read-out: INHIBITION
Outline: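 Uninfected HepG2-A16-CD81EGFP cells, 3 × 10^3 per well, 1536-well, plated on prespotted compound at 10 μM final, parasite-free screening media added to match infected plates; puromycin 10 μM positive, DMSO 0.5% negative; run in parallel with 48 h PbLuc assay at 37 °C, 5% CO2; viability by CellTiter-Glo luminescence, normalized to controls.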

In order of falling cytotoxicity at 10 µM:
1. Cc1cc2c(cc1Cl)C=CC1(CCN(C(=O)N3CCOCC3)CC1)O2  23.2%
2. CC(Nc1nc2c(cnn2C)c(=O)[nH]1)c1ccccn1 (stereo unspecified)  13.3%
3. O=C(NC1(C(=O)O)CCCCC1)C1Cc2ccccc2O1 (stereo unspecified)  10.9%
4. CCOc1cc(CNC(C)c2ccc(F)cc2)ccn1 (stereo unspecified)  10.9%
5. CCOc1c(CNC2CSCCSC2)cccc1OC  10.8%
6. CN(C)C(=O)c1nc(-c2ccc(S(C)(=O)=O)cc2)c2ccccn12  8.77%
7. CCCC(=O)N1CCCC(Cn2cc(-c3ccc(F)cc3)nn2)C1 (stereo unspecified)  7.88%
8. CS(=O)(=O)N1CCC2(CC1)COC(COc1cccnc1)C2 (stereo unspecified)  7.61%
9. Cc1nc(CN2CCOCC3(CCN(c4cnccn4)CC3)C2)cs1  7.37%
10. Cn1cnc2c1C(COCC1CC1)CN(c1ncccn1)C2 (stereo unspecified)  7.22%
11. CC(C)c1ccc(/C=C/CC(=O)NC2CCN(C(N)=O)CC2)cc1  7.1%
12. CC(C)n1cnnc1CN(C)C(=O)CCn1cnc2ccccc2c1=O  6.4%
13. Oc1cc(C2CCCCN2C2CCCC2)nc(-c2ccncc2)n1 (stereo unspecified)  5.94%
14. CCN(CC)C1CCN(C(=O)NCc2cccc(-n3cccn3)c2)C1 (stereo unspecified)  5.79%
15. COCC1CC2(CCNCC2)CN1Cc1csc(C)n1 (stereo unspecified)  5.77%
16. CCS(=O)(=O)N1CCC2(CCN(CC(=O)N(C)C)C2=O)CC1  5.68%
17. COCC(=O)N1Cc2nccn2CC(COc2cccnc2)C1 (stereo unspecified)  5.41%
18. CCc1nc2n(n1)CCCC2NC(=O)Nc1ccc(SC)c(F)c1 (stereo unspecified)  5.08%
19. Cc1ccc(NC(=O)Cn2cc(I)cn2)cc1C  5.03%
20. COc1ccc(C(NCc2cccc(O)c2)C2CC2)cc1 (stereo unspecified)  4.99%
21. Cc1cc(C)n2cc(CN3CCCC3Cn3nc(C)nc3C)nc2n1 (stereo unspecified)  4.91%
22. COc1ncc(C(=O)N(Cc2cnn(C)c2)C(C)C)cn1  4.23%
23. CNC(=O)c1ccc(NC(=O)NC(C)CCc2cccn2C)c(C)c1 (stereo unspecified)  3.75%
24. CCC(=O)c1cccc(S(=O)(=O)NC(C)C#N)c1 (stereo unspecified)  3.73%
25. Cc1cc(-c2ccccc2)nc(C2CCCN2S(C)(=O)=O)n1 (stereo unspecified)  3.5%
26. Cc1cc(CN2CCN(C(=O)C(C)C)[C@@H]3CS(=O)(=O)C[C@@H]32)ccc1F  3.41%
27. Cc1ccc2nc(C)c(C)c(C(=O)N3CCS(=O)(=O)CC3)c2c1  3.24%
28. Cn1nnnc1SCCNC1CCN(c2ccc3c(c2)OCO3)CC1  3.07%
29. CCc1noc(CN2CCCN(Cc3cccs3)CC2)n1  2.76%
30. Cc1ccc(S(=O)(=O)N2CCC(S(C)(=O)=O)CC2)cc1C  2.59%
31. CCS(=O)(=O)N1CCC2(CCN(Cc3cccc(OC)c3)CC2)CC1  2.5%
32. Cc1nc2cc(F)ccc2cc1C(=O)N1CCN(CC(C)O)CC1 (stereo unspecified)  2.49%
33. COc1ccccc1Cc1cc(O)nc(NC(C)CN(C)C)n1 (stereo unspecified)  2.32%
34. CN1CCOC[C@H]1c1nc(-c2ccncc2)c[nH]1  2.23%
35. O=C1[C@H]2CN(c3ncccn3)C[C@H]2CN1CCN1CCCC1  2.2%
36. CCNC(=O)c1cc(OC)c(OC)cc1N(C)S(C)(=O)=O  1.56%
37. COC(=O)NCCCC(=O)NCC1(c2cccc(Cl)c2)CC1  1.42%
38. O=C(c1cc(C2CC2)[nH]n1)N1CCN(c2nccs2)CC1  1.39%
39. COC(=O)C(CNC(=O)Nc1cn[nH]c1)Cc1cccc(C)c1 (stereo unspecified)  1.37%
40. COc1cccc(CCC2CCCN(Cc3ncc[nH]3)C2)c1 (stereo unspecified)  1.13%
41. O=C1CC(C(=O)Nc2nnc(-c3ccoc3)[nH]2)c2ccccc2N1 (stereo unspecified)  0.841%
42. O=C(c1ccccn1)N1CCc2ncnc(N3CCOCC3)c2CC1  0.661%
43. COCC(=O)N[C@H]1C[C@@H](Cc2cc(CN3CCOCC3)on2)C1(C)C  0.66%
44. CCNC(=O)[C@@H]1C[C@@H](N)CN1C(=O)c1[nH]c2ccccc2c1CC  0.106%
45. O=C(NCCCO)Nc1cccc(C[S+]([O-])c2ccccc2)c1 (stereo unspecified)  0.0964%
46. Cc1nc(C)n(CC2CCCN2Cc2cnc(C)s2)n1 (stereo unspecified)  0.0757%
47. CCn1cc(CNc2ccc(F)c(F)c2)cn1  -0.0638%
48. COCCC(C)NS(=O)(=O)c1ccc(C)c(N(C)C)c1 (stereo unspecified)  -0.2%
49. O=C(Cn1c(=O)[nH]c2cn(-c3ccccc3)c(=O)n21)NC1CCCCC1  -0.2%
50. Cc1cc(C)nc(N2CCCC(c3cccc(-n4ccnc4)n3)C2)n1 (stereo unspecified)  -0.252%
51. CN1CCN(S(=O)(=O)c2cccnc2)c2cnccc21  -0.376%
52. CCn1cnnc1CNC(=O)N1CCN(c2ccccc2Cl)CC1  -0.502%
53. Cc1nc(C)n(CC2CCCN2CC(=O)NCCC2=CCCCC2)n1 (stereo unspecified)  -0.527%
54. CCC(C)NC(=O)CCn1ccc(C)n1 (stereo unspecified)  -0.634%
55. O=C(NC[C@H]1COCc2nc3cc(F)ccc3n21)c1cccnc1  -1.23%
56. O=C(O)CCc1nc2nccc(C(F)(F)F)n2n1  -1.36%
57. Cc1nc(C)n(CC2CN(CCOc3ccccc3F)CCO2)n1 (stereo unspecified)  -1.44%
58. CCc1ccc(C(C)NC(=O)CCc2nc(-c3nnc[nH]3)no2)cc1 (stereo unspecified)  -1.98%
59. CCc1nc(CN2CCCN(Cc3cnn(C)c3)CC2)no1  -2%
60. Cc1cn2c(n1)CCC(NC(=O)c1cc(C(C)C)no1)C2 (stereo unspecified)  -2.12%
61. CC(C)(C)c1cnc(CNCC2CCCN2c2cccnn2)o1 (stereo unspecified)  -2.2%
62. CS(=O)(=O)N1C[C@@H]2CC[C@H]1CN(Cc1ccncc1)C2  -2.34%
63. CC(C)C1CN(C(=O)c2cc(=O)[nH]c(=O)[nH]2)CCCN1CC1CC1 (stereo unspecified)  -2.42%
64. CCCC(=O)N(C)C(c1cccc(F)c1)c1ccccn1 (stereo unspecified)  -2.51%
65. CCNc1ncc(C(=O)NCc2cccc(OC(F)(F)F)c2)cn1  -2.94%
66. Cc1cc(C)n(CC2CN(CC(=O)Nc3nncs3)CCO2)n1 (stereo unspecified)  -2.97%
67. O=C(c1ccnc(N2CCOC(C(F)(F)F)C2)c1)N1CCCC1 (stereo unspecified)  -3.5%
68. O=C1COC2(CCN(Cc3ccncc3)CC2)CN1CC1CC1  -3.84%
69. CCOCCN1CCN(CCOC)CC1C (stereo unspecified)  -4.2%
70. CCNC(=O)C1CN(Cc2c(-c3cc(C)on3)nn(C)c2Cl)CCO1 (stereo unspecified)  -4.37%
71. O=C(NC1CCCN(c2ncccn2)C1)c1cn2ccccc2n1 (stereo unspecified)  -4.38%
72. C=Cn1ncc(CN2CCc3nc(-c4ccncc4)nc(O)c3C2)c1C  -4.45%
73. CN(CC1CCCO1)c1nc(-c2cccnc2)nc2c1CCNCC2 (stereo unspecified)  -4.68%
74. CC(C)(CO)CCCNC(=O)NC1(c2cccc(F)c2)CC1  -4.86%
75. Cc1ccoc1C(=O)N1C[C@H](OCc2cccnc2)[C@H]2OCCC[C@H]21  -5.28%
76. Cc1cnn(CC2CN(CC(=O)NCc3ccccn3)CCO2)c1 (stereo unspecified)  -5.8%
77. CCn1ncc2c1CCCC2NCc1ccc(OC)c(F)c1 (stereo unspecified)  -6.07%
78. COCCN1C(=O)CO[C@H]2CN(Cc3ccccc3Cl)C[C@@H]21  -6.55%
79. CC(NC(=O)NCCn1ccnc1)c1ccc2c(c1)NC(=O)CO2 (stereo unspecified)  -7.36%
80. O=C(NC1CC1)N1CCN(c2cnccn2)CC1  -7.39%
81. CCc1cc(NCC(O)CN2CCCCC2)n2ncnc2n1 (stereo unspecified)  -7.45%
82. CC(=O)Nc1ccc(CNCc2cccnc2N(C)C)cc1  -7.49%
83. Cc1n[nH]c(=O)c2c(NC(=O)CN3CCOCC3)oc(C)c12  -7.95%
84. COc1ccc2nc(C3CC3)cc(C(=O)NCc3ncnn3C)c2c1  -8.06%
85. COC(=O)C1CN(Cc2nc(C(C)(C)C)cs2)C[C@@H](C)O1 (stereo partly specified)  -8.22%
86. COc1ccc(C2CC(=O)Nc3c2nc2n3CCCC2)cc1OC (stereo unspecified)  -8.41%
87. CS(=O)(=O)N1CCC(C(=O)NCCCn2cc(Cl)cn2)CC1  -8.97%
88. CCCc1nc(C)c(C(=O)NCC2CCN(C3CC3)C2)s1 (stereo unspecified)  -9.34%
89. CCOCC(=O)N1C[C@@H](NC(C)=O)[C@H](c2ccc(OC)cc2)C1  -9.44%
90. CCc1ccc(NC(=O)c2ncc(C(N)=O)cc2Cl)cc1F  -9.86%
91. N#Cc1ccc(OCCCN2CCc3cncnc3C2)cc1  -10%
92. O=C(c1cc(=O)[nH]c(=O)[nH]1)N1CCCCC1c1ccc(F)cc1 (stereo unspecified)  -10.2%
93. CC(C)c1nnsc1CN1CCc2[nH]nc(-c3ccc(Cl)cc3)c2C1  -10.3%
94. CC(C)(C)NS(=O)(=O)c1cc(NC(=O)C2CC2)ccc1F  -10.6%
95. COCC1c2c(cnn2C)CCN1Cc1ccoc1 (stereo unspecified)  -10.8%
96. COC(=O)C(NC(=O)c1ccco1)c1cc(F)ccc1F (stereo unspecified)  -11.5%
97. Cc1ncc(CN2CCC(c3nc(O)cc(-c4ccsc4)n3)CC2)cn1  -11.8%
98. CC(C)c1cc(C(=O)N2CCCC(n3cncn3)C2)n[nH]1 (stereo unspecified)  -11.9%
99. CCCc1noc2ncc(C(=O)N3CCCC3c3cnn(C)c3)cc12 (stereo unspecified)  -11.9%
100. Cc1nc(COc2ccc(CNCC3CN(C)CCO3)cc2)cs1 (stereo unspecified)  -13.1%
101. CCCN1CCCn2nc(CNS(=O)(=O)c3cccc(F)c3)cc2C1  -13.1%
102. CC(=O)N(Cc1noc(C)n1)C1CCN(Cc2ncc(C(C)C)o2)C1 (stereo unspecified)  -13.2%
103. Cc1ccc(NC2CCN(C(=O)c3ccco3)CC2)nn1  -14.3%
104. CN(Cc1cccs1)C(=O)CN1CCCC1Cn1cncn1 (stereo unspecified)  -15.6%
105. CC(C)c1nc(CN(C)C(=O)CCc2ccc3c(c2)OCO3)cs1  -15.8%
106. COC(=O)C(O)C1CCN(Cc2cccc(-n3cccn3)c2)CC1 (stereo unspecified)  -16.5%
107. CN1CCN(c2ncc(-c3cnccn3)c([C@H]3CCCO3)n2)CC1  -20%
108. Cc1cnn(CCC(=O)N2CCCC(c3cc(C)[nH]n3)C2)c1 (stereo unspecified)  -23.6%
109. CC(C)NC(=O)CCN1CCC(C(=O)c2cc(F)ccc2F)CC1  -25%
110. CC(C)N(C)C(=O)CN1C(=O)OC[C@@H]1c1ccccc1  -47.7%
111. Cc1occc1C(=O)N1CCCC2(CCN(c3ccsc3)C2=O)C1 (stereo unspecified)  -70.7%
